# Assay results: ChEMBL document CHEMBL4732180, “Discovery of novel positive allosteric modulators of the α7 nicotinic acetylcholine receptor: Scaffold hopping approach” (Eur J Med Chem, 2021)
# Key:
# [1] = Intrinsic clearance in human liver microsome at 1 to […] up to 40 mins; format: ADME; settings: liver microsomes, dose 1-2.5 µM, read-out: CLH
# [2] = Intrinsic clearance in mouse liver microsome at 1 to […] up to 40 mins; format: ADME; settings: liver microsomes, dose 1-2.5 µM, read-out: CLH
# [3] = Intrinsic clearance in rat liver microsome at 1 to […] up to 40 mins; format: ADME; settings: liver microsomes, dose 1-2.5 µM, read-out: CLH
# [4] = Apparent permeability across apical to basolateral side in vinblastine-treated human Caco2 cells at 1 uM after 180 mins by HPLC or UHPLC-MS/MS analysis; format: ADME; settings: Caco-2
# Outline: (§1)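 Vinblastine-selected Caco-2 (VB-Caco-2) monolayers with high P-gp expression. Compound at 1 or 10 µM, measured apical-to-basolateral and basolateral-to-apical in HBSS with 25 mM HEPES. pH 7.4 on both sides, 37 °C, 120 rpm shaking, up to 180 min with compound-specific duration. Quantified by HPLC or UHPLC-MS/MS; PDR = Papp B-A / Papp A-B.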
# [5] = Lipophilicity, logP of compound; format: physicochemical; settings: octanol/water
# [6] = Apparent permeability across apical to basolateral side in vinblastine-treated human Caco2 cells at 10 uM after 180 mins by HPLC or UHPLC-MS/MS analysis; format: ADME; settings: Caco-2; outline: as §1
# [7] = AUC (0 to 5 hrs) in Wistar rat plasma at 3 mg/kg, iv up to 5 hrs by HPLC-MS/MS analysis; format: ADME, organism-based; set-up: route intravenous, dose 3 mg/kg, time <=5
# [8] = AUC (0 to 5 hrs) in Wistar rat plasma at 3 mg/kg, po up to 5 hrs by HPLC-MS/MS analysis; format: ADME, organism-based; set-up: route oral, dose 3 mg/kg, time <=5
# [9] = AUC (0 to 5 hrs) in Wistar rat brain at 3 mg/kg, po up to 5 hrs by HPLC-MS/MS analysis; format: ADME, organism-based; set-up: route oral, dose 3 mg/kg, time <=5
# [10] = Clearance in Wistar rat plasma at 3 mg/kg, iv up to 5 hrs by HPLC-MS/MS analysis; format: ADME, organism-based
# [11] = Volume of distribution in Wistar rat plasma at 3 mg/kg, iv up to 5 hrs by HPLC-MS/MS analysis; format: ADME, organism-based
# [12] = Half life in Wistar rat plasma at 3 mg/kg, iv up to 5 hrs by HPLC-MS/MS analysis; format: ADME, organism-based
# [13] = Cmax in Wistar rat plasma at 3 mg/kg, po up to 5 hrs by HPLC-MS/MS analysis; format: ADME, organism-based; set-up: route oral, dose 3 mg/kg, time <=5
# [14] = Cmax in Wistar rat brain at 3 mg/kg, po up to 5 hrs by HPLC-MS/MS analysis; format: ADME, organism-based; set-up: route oral, dose 3 mg/kg, time <=5
# [15] = Tmax in Wistar rat plasma at 3 mg/kg, po up to 5 hrs by HPLC-MS/MS analysis; format: ADME, organism-based
# [16] = Tmax in Wistar rat brain at 3 mg/kg, po up to 5 hrs by HPLC-MS/MS analysis; format: ADME, organism-based
Compound,microsomal CLint at […] [1],microsomal CLint at […] [2],microsomal CLint at […] [3],"Papp A→B at 3 h, 1 µM [4]",logP [5],"Papp A→B at 3 h, 10 µM [6]",AUC(0-t) [7],AUC(0-t) [8],AUC(0-t) [9],clearance [10],Vd [11],half-life [12],Cmax [13],Cmax [14],Tmax [15],Tmax [16]
CCC(=O)c1cc(-c2ccc(Cl)cc2)n(-c2ccc(S(N)(=O)=O)cc2)c1C,3 µL/min/mg,26 µL/min/mg,10 µL/min/mg,9 ×10⁻⁶ cm/s,4.7,,,,,,,,,,,
CCC(=O)c1cc(-c2ccc(S(N)(=O)=O)cc2)n(-c2ccc(Cl)cc2)n1,18 µL/min/mg,16 µL/min/mg,20 µL/min/mg,,3.8,20 ×10⁻⁶ cm/s,,,,,,,,,,
NS(=O)(=O)c1ccc(-c2cc(C(=O)N3CC4CC4C3)nn2-c2ccc(Cl)cc2)cc1 (stereo not given),4 µL/min/mg,5 µL/min/mg,10 µL/min/mg,,3.1,18 ×10⁻⁶ cm/s,3490 ng·h/mL,134 ng·h/mL,158 ng·h/mL,14.1 mL/min/kg,1.17 L/kg,0.97 h,31.6 ng/mL,36.8 ng/mL,2 h,2 h
